From paper PMC5768141 (Journal of natural products, 2017)

Key:
OVCAR8 cells = assay: Cell viability assay; type: cell-based; conditions: Homo sapiens, OVCAR-8, 72 h, read-out: IC50 against OVCAR8
HT-29 colon cancer cells = conditions: cited from earlier work
OVCAR3 cells [1] = assay: Soft agar colony formation assay; type: cell-based, human; conditions: OVCAR3, 21 days, vs DMSO control
Outline: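 OVCAR3 cells, cultured in RPMI 1640 with 10% FBS, were suspended at 1.5 × 10^4 cells in 0.35% w/v top agar over a 0.5% w/v base agar layer. They were grown 21 days with the medium changed every three days. Colonies were imaged by microscopy and counted by image analysis. Three biological replicates.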

[2] = tested on: OVCAR3 human ovarian cancer cells; assay: Cell viability assay; type: cell-based; conditions: OVCAR-3, 72 h, read-out: IC50 against OVCAR3
OVCAR3 cells [3] = assay: Immunoblot analysis with densitometry; type: cell-based, human; conditions: for ERK activation (phosphorylated ERK) / p53 expression: OVCAR3, 100 nM; for p53 expression: 72 h; for Bcl-xL expression / Cleaved PARP level / Cleaved caspase 3 level / Mcl-1 expression / p21 protein expression: OVCAR3, western blot densitometry
Outline: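 OVCAR3 cells exposed to test compound (100 nM, 72 h). Lysed in RIPA buffer on ice for 15 min, then spun at 14,000 g, 4 °C, 15 min. Protein quantified by BCA; 25 μg per lane run on SDS-PAGE and transferred to PVDF. Blocked in 5% milk/TBST for 1 h at RT, primary antibody overnight at 4 °C, secondary 30 min. Chemiluminescent detection, ImageJ densitometry, n = 3.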

[4] = tested on: OVCAR3 ovarian cancer cells; conditions: cited from earlier work
[5] = tested on: MOE^HIGH murine oviductal epithelial cells; assay: Cell viability assay; type: cell-based; conditions: Mus musculus, 72 h, read-out: IC50 against MOE^HIGH
KB nasopharyngeal cells = conditions: cited from earlier work
OVSAHO cells [6] = assay: Immunoblot analysis with densitometry; type: cell-based, human; conditions: for ERK activation (phosphorylated ERK): 100 nM; for p21 protein expression: western blot; for Cleaved PARP expression level: western blot densitometry
OVCAR3 cells [7] = assay: Cell cycle assay; type: cell-based, human; conditions: OVCAR3, 72 h
OVSAHO cells [8] = assay: Soft agar colony formation assay; type: cell-based, human; conditions: 21 days, vs DMSO control
Outline: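 OVSAHO cells (1.5 × 104) suspended in 0.35% w/v agar over a 0.5% w/v base agar layer, with test compound or solvent control. Grown 21 days with medium changed every three days. Colonies imaged by microscopy and counted by image analysis; three biological replicates.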

[9] = tested on: Na^+/K^+-ATPase (adenosine 5′-triphosphatase from porcine cerebral cortex); assay: Na^+/K^+-ATPase activity assay; type: biochemical; conditions: various concentrations, 15 min at 37 °C
Outline: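 The Na+/K+-ATPase from porcine cerebral cortex, in assay buffer, was mixed with DMSO or test compound in DMSO, and ATP was added to start the reaction. After 15 min at 37 °C, ADP-Glo reagent stopped the reaction and depleted ATP over 40 min at room temperature. Detection reagent then converted ADP to ATP over 60 min, and ATP was read by luciferin/luciferase luminescence.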

OVCAR3 cells [10] = assay: Clonogenic assay; type: cell-based, human; conditions: OVCAR3, 21 days, treated every three days
Outline: (§1)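 Cells in RPMI 1640 with 10% FBS were plated at 200 cells per 60 mm dish and grown 21 days. Test compound or solvent control was given every three days. Colonies were fixed with 4% (w/v) paraformaldehyde, stained with 0.04% (w/v) crystal violet for 30 min at room temperature, imaged and counted by image analysis. Three biological replicates.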

OVSAHO cells [11] = assay: Clonogenic assay; type: cell-based, human; conditions: 21 days, treated every three days
Outline: as §1

[12] = tested on: normal human colon CCD-112CoN cells; conditions: cited from earlier work
[13] = tested on: MDA-MB-231 breast cancer cells; conditions: cited from earlier work
[14] = tested on: normal human peripheral blood mononuclear cells; conditions: cited from earlier work
[15] = tested on: MOE^LOW murine oviductal epithelial cells; assay: Cell viability assay; type: cell-based; conditions: Mus musculus, 72 h, read-out: IC50 against MOE^LOW
OVCA432 cells = assay: Immunoblot analysis; type: cell-based, human
hERG channels = conditions: cited from earlier work

Row | Compound | ERK activation (phosphorylated ERK) (OVCAR3 cells [3]) | p53 expression (OVCAR3 cells [3]) | Bcl-xL expression (OVCAR3 cells [3]) | Cleaved PARP level (OVCAR3 cells [3]) | Cleaved caspase 3 level (OVCAR3 cells [3]) | Mcl-1 expression (OVCAR3 cells [3]) | p21 protein expression (OVCAR3 cells [3]) | IC50 [5] | ERK activation (phosphorylated ERK) (OVSAHO cells [6]) | p21 protein expression (OVSAHO cells [6]) | Cleaved PARP expression level (OVSAHO cells [6]) | Cell cycle distribution (OVCAR3 cells [7]) | IC50 [15] | p53 expression (OVCA432 cells) | also measured
1 | CO[C@H]1[C@H](O[C@H]2CC[C@]3(C=O)[C@H]4CC[C@]5(C)[C@@H](C6=CC(=O)OC6)CC[C@]5(O)[C@@H]4CC[C@]3(O)C2)O[C@H](C)[C@H](O)[C@@H]1OC [(+)-strebloside, (+)-Strebloside] | induced activation of ERK | disappearance of p53 | decrease in Bcl-xL after treatment was not statistically significant | significantly higher levels of cleaved PARP | significant increase in cleaved caspase 3 | expressed less Mcl-1 than control cells | expressed more p21 protein than the control | > 50 µM | induced activation of ERK | significant increase in p21 expression | higher than the levels in control cells | induced an accumulation of cells in the G2/M phase | > 50 µM | decreased expression of p53 | IC50 (OVCAR8 cells): 0.0911 µM; Cytotoxicity (HT-29 colon cancer cells): potent cytotoxicity; Soft agar colony formation (anchorage-independent growth) (OVCAR3 cells [1]): formed significantly less soft agar colonies than a DMSO control; IC50 [2]: 0.134 µM; In vivo potency in hollow fiber assay [4]: significant potency in vivo; Cytotoxicity (KB nasopharyngeal cells): potent cytotoxicity; Soft agar colony formation (anchorage-independent growth) (OVSAHO cells [8]): no difference was detected; Inhibition of Na^+/K^+-ATPase activity [9]: inhibited Na^+/K^+-ATPase activity in a concentration-dependent manner; 2D colony formation (OVCAR3 cells [10]): neither OVCAR3 nor OVSAHO cells formed colonies; 2D colony formation (OVSAHO cells [11]): neither OVCAR3 nor OVSAHO cells formed colonies; Toxicity compared with digoxin [12]: not as toxic as digoxin; In vivo potency in hollow fiber assay [13]: significant potency in vivo; Toxicity compared with digoxin [14]: not as toxic as digoxin
2 | C[C@H]1O[C@@H](O[C@H]2[C@@H](O)C[C@H](O[C@H]3[C@@H](O)C[C@H](O[C@H]4CC[C@@]5(C)[C@H](CC[C@@H]6[C@@H]5CC[C@]5(C)[C@@H](C7=CC(=O)OC7)CC[C@]65O)C4)O[C@@H]3C)O[C@@H]2C)C[C@H](O)[C@@H]1O [digitoxin, reference compound] | induced activation of ERK | disappearance of p53 | decrease in Bcl-xL after treatment was not statistically significant | significantly higher levels of cleaved PARP | significant increase in cleaved caspase 3 | expressed less Mcl-1 than control cells | expressed more p21 protein than the control | > 50 µM | induced activation of ERK | significant increase in p21 expression | higher than the levels in control cells | accumulation of cells in the G2/M phase | > 50 µM | decreased expression of p53 | Interaction with hERG channels and hERG trafficking (hERG channels): reported to interact with hERG channels and hERG trafficking
